# Measurements: ChEMBL document CHEMBL1131325, “Synthesis and antiviral evaluation of certain novel pyrazinoic acid C-nucleosides” (J Med Chem, 1998)
# Key:
# Human betaherpesvirus 5 = assay: Compound was evaluated for antiviral activity by their capacity to inhibit replication of HCMV virus; type: functional, organism-based
# In short: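 Towne strain HCMV (plaque-purified isolate P₀) plaque reduction in HFF cells in 24-well dishes, ~100 pfu/cm² cell sheet. After adsorption, compound in growth medium was added at 4–8 concentrations in duplicate wells. Incubation was 10–12 days at 37 °C, then crystal violet fixation/staining and microscopic plaque counts. IC50 came from linear regression of % plaque reduction vs. log concentration. Ganciclovir served as positive control.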
# Human alphaherpesvirus 1 = assay: Compound was evaluated for the antiviral activity by their capacity to inhibit the replication of HSV-1 virus; type: functional, organism-based
# In short: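 HSV-1 (KOS strain) ELISA in BSC-1 cells, 10 000 cells/well in MEM(E) + 10% calf serum, after overnight culture at 37 °C. Drug was added in quadruplicate with 100 pfu/well virus and incubated 3 days at 37 °C. Detection used HRP-conjugated rabbit anti-HSV-1 with TMB substrate, read at 450/570 nm. IC50 came from regression of % absorbance reduction vs. log concentration. Acyclovir was the positive control.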
# KB = assay: Cytotoxicity for the compound was determined by the inhibition of the growing KB cells.; type: functional, cell-based; details: Homo sapiens
# In short: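 KB cell growth was measured over two population doublings. Cells were plated at 3000–5000/well, cultured overnight, then compound was added in quadruplicate at 6–8 concentrations for 48 h at 37 °C in CO₂. Cells were fixed in 95% ethanol, stained with 0.1% crystal violet, eluted with 0.1 N HCl/ethanol and read at 570 nm. IC50 came from regression vs. log concentration. The positive control was 2-acetylpyridine thiosemicarbazone.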
# HFF = assay: Cytotoxicity for the compound was determined in uninfected stationary human foreskin fibroblasts (HFF) cells.; type: functional, cell-based
# In short: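 Stationary HFF monolayers not affected by virus in the HCMV plaque assay were examined microscopically for cytotoxicity. Visual scoring was done at the time of plaque enumeration, after 10–12 days at 37 °C. IC50 came from regression against log concentration.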
SMILES,IC50 (Human betaherpesvirus 5) [µM],IC50 (Human alphaherpesvirus 1) [µM],IC50 (KB) [µM],IC50 (HFF) [µM]
CCOC(=O)c1nc([C@@H]2O[C@H](CO)[C@@H](O)[C@H]2O)c(N)nc1Cl,> 100,> 100,> 100,> 100
CCOc1nc(Cl)c(C(N)=O)nc1[C@@H]1O[C@H](CO)[C@@H](O)[C@H]1O,> 100,> 100,> 100,> 100
Nc1nc2c(ncn2COC(CO)CO)c(=O)[nH]1 [GANCICLOVIR],–,1.8,> 100,> 100
COc1nc(Cl)c(C(N)=O)nc1[C@@H]1O[C@H](CO)[C@@H](O)[C@H]1O,> 100,> 100,> 100,> 100
OC[C@H]1O[C@@H](c2ncc(Cl)nc2Cl)[C@H](O)[C@@H]1O,70,–,–,> 100
CCOC(=O)c1nc([C@@H]2O[C@H](CO)[C@@H](O)[C@H]2O)c(Cl)nc1Cl,3.2,20,20,3.2
NC(=O)c1nc([C@@H]2O[C@H](CO)[C@@H](O)[C@H]2O)c(N)nc1Cl,> 100,> 100,> 100,> 100
CCOC(=O)c1nc([C@@H]2O[C@H](CO)[C@@H](O)[C@H]2O)c(NC)nc1Cl,> 100,> 100,> 100,> 100
